Key:
[1] = test system: subjects with elevated triglycerides; details: 4 g/day oral; cited from earlier work
NASH patients [2] = details: 1.8 or 2.7 g/day, 1 year; cited from earlier work
ob/ob mice = assay: Glucose metabolism and insulin resistance in ob/ob mice; assay type: in vivo; details: for Glucose metabolism, effect: fenofibrate 100, pioglitazone 30 mg/kg/d in diet
Method in brief: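 Male ob/ob mice aged 6-8 weeks, n = 10/group, either untreated or given test compound at 135 mg/kg/d in the diet for 5 weeks. Reference-agent groups were also dosed in the diet. Blood glucose, insulin, HbA1c and HOMA-IR were measured after 4 weeks on tail-vein EDTA blood taken after a 4-h fast. Body weight was recorded between 8 and 9 am. Mean ± SEM; Kruskal-Wallis then Mann-Whitney U.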

NASH patients [3] = details: PIVENS study; cited from earlier work
APOE*3Leiden.CETP mice [4] = assay: Hepatic lipotoxic lipid species; assay type: in vivo; details: 20 weeks, versus control
Method in brief: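 Male APOE*3Leiden.CETP mice aged 8-15 weeks on a high-fat diet (24% wt/wt lard, 1% wt/wt cholesterol), n = 12/group. Mice received daily corn-oil vehicle gavage or test compound at 112 mg/kg/d by oral gavage for 20 weeks, starting with the diet. Harvested livers underwent lipidomics and reduced/oxidized glutathione assays. Mean ± SEM; Kruskal-Wallis then Mann-Whitney U.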

APOE*3Leiden.CETP mice [5] = assay type: in vivo
Method in brief: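 High-fat/cholesterol-fed male APOE*3Leiden.CETP mice aged 8-15 weeks, n = 12/group, given corn-oil vehicle or test compound at 112 mg/kg/d by daily oral gavage for 20 weeks. Liver cross sections were stained with H&E or sirius red and scored with an adapted human NASH grading system. Hepatic lipids were determined biochemically. Body weight was monitored regularly. Mean ± SEM; nonparametric group comparisons.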

[6] = 20 weeks, icosabutate 112 mg/kg/d, rosiglitazone 13 mg/kg/d

Q: Which results are given for `CC/C=C\C/C=C\C/C=C\C/C=C\C/C=C\CCCC(=O)OCC` [EPA ethyl ester, eicosapentaenoic acid (EPA) ethyl ester]?
A: Major adverse cardiovascular events, effect [1]: markedly reduce; Effect on liver histology (NASH patients [2]): no effect

Q: Which “Plasma adiponectin, increase versus control” value (ob/ob mice; after 4 weeks of treatment) does the source give for `CC(C)OC(=O)C(C)(C)Oc1ccc(C(=O)c2ccc(Cl)cc2)cc1` [fenofibrate] here?
A: neither fenofibrate nor icosabutate affected

Q: And the “Plasma insulin, change versus control” value (ob/ob mice; after 4 weeks of treatment)?
A: less pronounced

Q: What about the “Reduction of blood glucose AUC (0‐120 minutes) in oral glucose tolerance test” value (ob/ob mice; after 5 weeks of treatment, 2 g/kg glucose, 4-hour fasted) of the same compound?
A: less potent effect

Q: And the “Glucose metabolism, effect” value (ob/ob mice)?
A: also improved glucose metabolism

Q: For `CCc1ccc(CCOc2ccc(CC3SC(=O)NC3=O)cc2)nc1` (stereo not shown) [pioglitazone], which “Fibrosis, effect” value (NASH patients [3]) is on record?
A: without change

Q: What about the “Lobular inflammation, effect” value (NASH patients [3]) of the same compound?
A: improvements

Q: And the “Plasma adiponectin, increase versus control” value (ob/ob mice; after 4 weeks of treatment)?
A: 4.5 fold

Q: And the “HOMA‐IR, change versus control” value (ob/ob mice; after 4 weeks of treatment, icosabutate 135, pioglitazone 30 mg/kg/d)?
A: −97%

Q: What about the “Glucose metabolism, effect” value (ob/ob mice) of the same compound?
A: also improved glucose metabolism

Q: What does the source list for `CN(CCOc1ccc(CC2SC(=O)NC2=O)cc1)c1ccccn1` (stereo not shown) [rosiglitazone]?
A: Hepatic GSH:GSSG ratio, effect (APOE*3Leiden.CETP mice [4]): had no effect; Hepatic GSSG, effect (APOE*3Leiden.CETP mice [4]): had no effect; Hepatic concentration of FFAs, effect (APOE*3Leiden.CETP mice [4]): had no effect; Hepatic concentration of HETEs (11[R]‐, 12‐, 15[S] isomers), effect (APOE*3Leiden.CETP mice [4]): significant increase; Hepatic concentration of arachidonic acid, effect (APOE*3Leiden.CETP mice [4]): had no effect; Hepatic concentration of bile acids, effect (APOE*3Leiden.CETP mice [4]): had no effect; Hepatic concentration of ceramides, effect (APOE*3Leiden.CETP mice [4]): had no effect; Hepatic concentration of diacylglycerols (DAGs), effect (APOE*3Leiden.CETP mice [4]): had no effect; Fibrosis, effect (APOE*3Leiden.CETP mice [5]; 20 weeks): no change; Number of inflammatory cell aggregates, change versus control (APOE*3Leiden.CETP mice [5]; 20 weeks): −67%; Serum amyloid A, change versus control (APOE*3Leiden.CETP mice [5]; 20 weeks): −46%; Hepatic cholesterol ester, effect (APOE*3Leiden.CETP mice [5]; 20 weeks, biochemical analysis of intrahepatic lipids): significant reduction; Hepatocellular hypertrophy, change versus control (APOE*3Leiden.CETP mice [5]; [6]): did not significantly affect; Microvesicular steatosis, change versus control (APOE*3Leiden.CETP mice [5]; [6]): did not significantly affect; Serum amyloid A (APOE*3Leiden.CETP mice [5]; after 20 weeks of treatment, control 29.8 ± 5.0, mean ± SEM): 16.1 ± 3.3; Plasma monocyte chemoattractant protein 1 (APOE*3Leiden.CETP mice [5]; after 20 weeks of treatment, control 111.5 ± 17.1, mean ± SEM): 65.1 ± 5.1; Body weight, change versus control (APOE*3Leiden.CETP mice [5]; week 16 and 20, data not shown): did not significantly increase

From PMC6996349 (Hepatology Communications, 2019)
